Assay results: ChEMBL document CHEMBL1127461, “Synthesis of new acyclic pyrimidine nucleoside analogs as potential antiviral drugs” (J Med Chem, 1994)

Key:
[1] = In Vitro cytotoxicity against HSV-1 at 5 ug/mL concentration; type: organism-based; details: human alphaherpesvirus 1, in vitro
Summary of the method: (§1)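 Uninfected mouse embryo cell cultures were exposed to compound at 0.05, 0.5, 5, 50 and 500 μg/mL for 3 days. Cultures were then examined macro- and microscopically, and growth inhibition or disruption of the cells was taken as cytotoxicity.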

Human alphaherpesvirus 1 [2] = assay: In Vitro antiviral activity against HSV-1 at 0.05 ug/mL concentration; type: functional
Summary of the method: (§2)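 Mouse embryo cell cultures infected with HSV-1 were exposed to compound at 0.05, 0.5, 5, 50 and 500 μg/mL for 3 days. Infected cultures were then inspected macro- and microscopically, and reduction or inhibition of virus-induced cell destruction was scored. Aciclovir, 5-ethyldeoxyuridine and PMEG served as reference drugs.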

Human alphaherpesvirus 1 [3] = assay: In Vitro antiviral activity against HSV-1 at 500 ug/mL concentration; type: functional; summary of the method: as §2
Human alphaherpesvirus 1 [4] = assay: In Vitro antiviral activity against HSV-1 at 0.5 ug/mL concentration; type: functional; summary of the method: as §2
Human alphaherpesvirus 1 [5] = assay: In Vitro antiviral activity against HSV-1 at 5 ug/mL concentration; type: functional; summary of the method: as §2
Human alphaherpesvirus 1 [6] = assay: In Vitro antiviral activity against HSV-1 at 50 ug/mL concentration; type: functional; summary of the method: as §2
[7] = In Vitro cytotoxicity […] at 500 ug/mL concentration; type: organism-based; summary of the method: as §1
[8] = In Vitro cytotoxicity […] at 50 ug/mL concentration; type: organism-based; summary of the method: as §1

`O=[N+]([O-])c1c(O)nc(O)nc1NCCCCO` gave an inhibition at 5 ug/mL [1] of 0%, an inhibition at 0.05 µg/mL (Human alphaherpesvirus 1 [2]) of 0% and an inhibition at 500 µg/mL (Human alphaherpesvirus 1 [3]) of 0%. The inhibition at 0.5 µg/mL (Human alphaherpesvirus 1 [4]) was 0%, the inhibition at 5 µg/mL (Human alphaherpesvirus 1 [5]) was 0% and the inhibition at 50 µg/mL (Human alphaherpesvirus 1 [6]) was 0%. It also gave an inhibition at 500 ug/mL [7] of 0% and an inhibition at 50 ug/mL [8] of 0%.
With `Nc1nc(O)c([N+](=O)[O-])c(NCCCCO)n1` the inhibition at 5 ug/mL [1] was 0%, the inhibition at 0.05 µg/mL (Human alphaherpesvirus 1 [2]) was 0% and the inhibition at 500 µg/mL (Human alphaherpesvirus 1 [3]) was 0%. For the same compound, the inhibition at 0.5 µg/mL (Human alphaherpesvirus 1 [4]) was 0%, the inhibition at 5 µg/mL (Human alphaherpesvirus 1 [5]) was 0% and the inhibition at 50 µg/mL (Human alphaherpesvirus 1 [6]) was 0%. The inhibition at 500 ug/mL [7] was 100% and the inhibition at 50 ug/mL [8] was 0%.
With `Nc1nc(O)c([N+](=O)[O-])c(NCCOCP(=O)(O)O)n1` the inhibition at 5 ug/mL [1] was 0%, the inhibition at 0.05 µg/mL (Human alphaherpesvirus 1 [2]) was 0% and the inhibition at 500 µg/mL (Human alphaherpesvirus 1 [3]) was 0%. The inhibition at 0.5 µg/mL (Human alphaherpesvirus 1 [4]) was 0%, the inhibition at 5 µg/mL (Human alphaherpesvirus 1 [5]) was 0% and the inhibition at 50 µg/mL (Human alphaherpesvirus 1 [6]) was 0%. The inhibition at 500 ug/mL [7] was 0% and the inhibition at 50 ug/mL [8] was 0%.
Compound `OCCCCNc1cc(O)nc(O)n1` has an inhibition at 5 ug/mL [1] of 0%, an inhibition at 0.05 µg/mL (Human alphaherpesvirus 1 [2]) of 0% and an inhibition at 500 µg/mL (Human alphaherpesvirus 1 [3]) of 0%. It also gave an inhibition at 0.5 µg/mL (Human alphaherpesvirus 1 [4]) of 0%, an inhibition at 5 µg/mL (Human alphaherpesvirus 1 [5]) of 0% and an inhibition at 50 µg/mL (Human alphaherpesvirus 1 [6]) of 0%. The inhibition at 500 ug/mL [7] was 25% and the inhibition at 50 ug/mL [8] was 0%.
With `Nc1nc(Cl)cc(NCCCCO)n1` the inhibition at 5 ug/mL [1] was 0%, the inhibition at 0.05 µg/mL (Human alphaherpesvirus 1 [2]) was 0% and the inhibition at 500 µg/mL (Human alphaherpesvirus 1 [3]) was 0%. For the same compound, the inhibition at 0.5 µg/mL (Human alphaherpesvirus 1 [4]) was 0%, the inhibition at 5 µg/mL (Human alphaherpesvirus 1 [5]) was 0% and the inhibition at 50 µg/mL (Human alphaherpesvirus 1 [6]) was 0%. It also gave an inhibition at 500 ug/mL [7] of 50% and an inhibition at 50 ug/mL [8] of 0%.
For `Nc1nc(O)c(N)c(NCCOCP(=O)(O)O)n1`, the inhibition at 0.05 µg/mL (Human alphaherpesvirus 1 [2]) was 50%, the inhibition at 0.5 µg/mL (Human alphaherpesvirus 1 [4]) was 100% and the inhibition at 5 µg/mL (Human alphaherpesvirus 1 [5]) was 100%. For the same compound, the inhibition at 500 ug/mL [7] was 75%.
Work on `Nc1nc(O)c2ncn(COCCP(=O)(O)O)c2n1` yielded an inhibition at 0.05 µg/mL (Human alphaherpesvirus 1 [2]) of 100% and an inhibition at 0.5 µg/mL (Human alphaherpesvirus 1 [4]) of 100%.
For `Nc1nc(O)cc(NCCCCO)n1`, the inhibition at 5 ug/mL [1] was 0%, the inhibition at 0.05 µg/mL (Human alphaherpesvirus 1 [2]) was 0% and the inhibition at 500 µg/mL (Human alphaherpesvirus 1 [3]) was 0%. The inhibition at 0.5 µg/mL (Human alphaherpesvirus 1 [4]) was 0%, the inhibition at 5 µg/mL (Human alphaherpesvirus 1 [5]) was 0% and the inhibition at 50 µg/mL (Human alphaherpesvirus 1 [6]) was 0%. The inhibition at 500 ug/mL [7] was 0% and the inhibition at 50 ug/mL [8] was 0%.
For `OCCCCNc1nc(O)nc(O)c1I`, the inhibition at 5 ug/mL [1] was 0%, the inhibition at 0.05 µg/mL (Human alphaherpesvirus 1 [2]) was 0% and the inhibition at 500 µg/mL (Human alphaherpesvirus 1 [3]) was 0%. For the same compound, the inhibition at 0.5 µg/mL (Human alphaherpesvirus 1 [4]) was 0%, the inhibition at 5 µg/mL (Human alphaherpesvirus 1 [5]) was 0% and the inhibition at 50 µg/mL (Human alphaherpesvirus 1 [6]) was 0%. For the same compound, the inhibition at 500 ug/mL [7] was 100% and the inhibition at 50 ug/mL [8] was 100%.
Work on `Nc1nc2c(ncn2COCCO)c(=O)[nH]1` [ACYCLOVIR] yielded an inhibition at 5 ug/mL [1] of 0%, an inhibition at 0.05 µg/mL (Human alphaherpesvirus 1 [2]) of 100% and an inhibition at 500 µg/mL (Human alphaherpesvirus 1 [3]) of 100%. The inhibition at 0.5 µg/mL (Human alphaherpesvirus 1 [4]) was 100%, the inhibition at 5 µg/mL (Human alphaherpesvirus 1 [5]) was 100% and the inhibition at 50 µg/mL (Human alphaherpesvirus 1 [6]) was 100%. It also gave an inhibition at 500 ug/mL [7] of 0% and an inhibition at 50 ug/mL [8] of 0%.
With `CCc1cn([C@H]2C[C@H](O)[C@@H](CO)O2)c(=O)[nH]c1=O` [EDOXUDINE] the inhibition at 5 ug/mL [1] was 0%, the inhibition at 0.05 µg/mL (Human alphaherpesvirus 1 [2]) was 0% and the inhibition at 500 µg/mL (Human alphaherpesvirus 1 [3]) was 100%. For the same compound, the inhibition at 0.5 µg/mL (Human alphaherpesvirus 1 [4]) was 25%, the inhibition at 5 µg/mL (Human alphaherpesvirus 1 [5]) was 100% and the inhibition at 50 µg/mL (Human alphaherpesvirus 1 [6]) was 100%. For the same compound, the inhibition at 500 ug/mL [7] was 0% and the inhibition at 50 ug/mL [8] was 0%.
